{"source": "ChEMBL document CHEMBL4765386", "about": "“Discovery of tertiary amide derivatives incorporating benzothiazole moiety as anti-gastric cancer agents in vitro via inhibiting tubulin polymerization and activating the Hippo signaling pathway” (Eur J Med Chem, 2020)", "key": {"[1]": {"system": "SGC-7901", "assay": "Induction of apoptosis in human SGC-7901 cells assessed as early apoptotic cells at 60 nM incubated for 48 hrs by annexin V-FITC and PI staining based flow cytometry analysis (reference value: 1.4 %)", "format": "functional"}, "[2]": {"system": "MGC-803", "assay": "Induction of apoptosis in human MGC-803 cells assessed as late apoptotic cells at 60 nM incubated for 48 hrs by annexin V-FITC and PI staining based flow cytometry analysis (reference value: 4.1 %)", "format": "functional"}, "[3]": {"system": "SGC-7901", "assay": "Induction of apoptosis in human SGC-7901 cells assessed as downregulation of XIAP at 20 to 60 nM incubated for 48 hrs by Western blot analysis", "format": "functional, cell-based", "settings": "dose 20-60 nM", "method_in_brief": "(§1)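 Western blot on MGC-803 and SGC-7901 cells given 20, 40 and 60 nM compound or DMSO for 48 h. Denatured lysates were run on SDS-PAGE and transferred to PVDF, then probed with primary and secondary antibodies to detect apoptosis-related proteins.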"}, "[4]": {"system": "MGC-803", "assay": "Induction of apoptosis in human MGC-803 cells assessed as downregulation of c-IAP1 at 20 to 60 nM incubated for 48 hrs by Western blot analysis", "format": "functional, cell-based", "settings": "dose 20-60 nM", "method_in_brief": "as §1"}, "[5]": {"system": "SGC-7901", "assay": "Induction of cell cycle arrest in human SGC-7901 cells assessed as downregulation of Cyclin B1 at 20 to 60 nM incubated for 48 hrs by Western blot analysis", "format": "functional, cell-based", "settings": "dose 20-60 nM", "method_in_brief": "(§2)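 Cells grown in RPMI-1640 with 10% FBS, penicillin/streptomycin at 37 °C, 5% CO2. Exposure to 20, 40 or 60 nM for 48 h alongside DMSO control. Lysates denatured, resolved by SDS-PAGE, transferred to PVDF, blocked, then probed with primary and secondary antibodies.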"}, "[6]": {"system": "SGC-7901", "assay": "Induction of apoptosis in human SGC-7901 cells assessed as early apoptotic cells at 40 nM incubated for 48 hrs by annexin V-FITC and PI staining based flow cytometry analysis (reference value: 1.4 %)", "format": "functional"}, "[7]": {"system": "SGC-7901", "assay": "Induction of apoptosis in human SGC-7901 cells assessed as upregulation of Bak at 20 to 60 nM incubated for 48 hrs by Western blot analysis", "format": "functional, cell-based", "settings": "dose 20-60 nM", "method_in_brief": "as §2"}, "[8]": {"system": "SGC-7901", "assay": "Induction of apoptosis in human SGC-7901 cells assessed as upregulation of t-Bid at 20 to 60 nM incubated for 48 hrs by Western blot analysis", "format": "functional, cell-based", "settings": "dose 20-60 nM", "method_in_brief": "as §2"}, "[9]": {"assay": "Inhibition of pig brain tubulin polymerization in presence of GTP by spectrophotometric method", "set-up": "species or system Sus scrofa", "method_in_brief": "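Tubulin purified from pig brain by three temperature-dependent assembly/disassembly cycles in PIPES pH 6.5 (100 mM), 1.0 mM MgSO4, 2.0 mM EGTA, 1.0 mM GTP, 1.0 mM 2-mercaptoethanol, then phosphocellulose chromatography. Protein mixed with compound in PEM buffer with 1 mM GTP and 5% glycerol.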"}, "[10]": {"system": "SGC-7901", "assay": "Induction of apoptosis in human SGC-7901 cells assessed as downregulation of Bcl-xl at 20 to 60 nM incubated for 48 hrs by Western blot analysis", "format": "functional, cell-based", "settings": "dose 20-60 nM", "method_in_brief": "as §1"}, "[11]": {"system": "SGC-7901", "assay": "Induction of apoptosis in human SGC-7901 cells assessed as early apoptotic cells at 20 nM incubated for 48 hrs by annexin V-FITC and PI staining based flow cytometry analysis (reference value: 1.4 %)", "format": "functional"}, "[12]": {"system": "SGC-7901", "assay": "Induction of apoptosis in human SGC-7901 cells assessed as upregulation of Bax at 20 to 60 nM incubated for 48 hrs by Western blot analysis", "format": "functional, cell-based", "settings": "dose 20-60 nM", "method_in_brief": "as §2"}, "[13]": {"system": "MGC-803", "assay": "Inhibition of colony formation in human MGC-803 cells at 20 to 60 nM incubated for 7 days by crystal violet staining based assay", "format": "functional, cell-based", "settings": "dose 20-60 nM, time 7.0 day", "method_in_brief": "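Cells maintained in RPMI-1640 with 10% FBS at 37 °C, 5% CO2; incubated with 20, 40 and 60 nM for 7 days before colony counting.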"}, "[14]": {"system": "MGC-803", "assay": "Induction of apoptosis in human MGC-803 cells assessed as late apoptotic cells at 40 nM incubated for 48 hrs by annexin V-FITC and PI staining based flow cytometry analysis (reference value: 4.1 %)", "format": "functional"}, "[15]": {"system": "MGC-803", "assay": "Activation of Hippo signaling pathway in human […] cells assessed as increase in MST1/2 phosphorylation at 20 to 60 nM incubated for 48 hrs by Western blot analysis", "format": "cell-based", "settings": "filed as activator, dose 20-60 nM", "method_in_brief": "(§3)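 Western blot on gastric cancer cells exposed to compound or DMSO at 20, 40 and 60 nM for 48 h. Cells were lysed, then the denatured lysates were separated by SDS-PAGE and transferred to PVDF. Membranes were blocked and probed with primary and then secondary antibodies. Hippo pathway proteins were detected.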"}, "[16]": {"system": "MGC-803", "assay": "Activation of Hippo signaling pathway in human […] cells assessed as increase in LATS phosphorylation at 20 to 60 nM incubated for 48 hrs by Western blot analysis", "format": "cell-based", "settings": "filed as activator, dose 20-60 nM", "method_in_brief": "as §3"}, "[17]": {"system": "MGC-803", "assay": "Induction of apoptosis in human MGC-803 cells assessed as late apoptotic cells at 20 nM incubated for 48 hrs by annexin V-FITC and PI staining based flow cytometry analysis (reference value: 4.1 %)", "format": "functional"}, "[18]": {"system": "MGC-803", "assay": "Induction of apoptosis in human MGC-803 cells assessed as early apoptotic cells at 40 nM incubated for 48 hrs by annexin V-FITC and PI staining based flow cytometry analysis (reference value: 2.9 %)", "format": "functional"}, "[19]": {"system": "MGC-803", "assay": "Induction of apoptosis in human MGC-803 cells assessed as early apoptotic cells at 60 nM incubated for 48 hrs by annexin V-FITC and PI staining based flow cytometry analysis (reference value: 2.9 %)", "format": "functional"}, "[20]": {"system": "SGC-7901", "assay": "Antiproliferative activity against human SGC-7901 cells assessed as reduction in cell viability incubated for 48 hrs by MTT assay", "format": "functional, cell-based", "settings": "SGC-7901, 48 h", "method_in_brief": "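MTT assay. 5,000 cells per well in RPMI-1640 with 10% FBS and penicillin/streptomycin at 37 °C, 5% CO2. Compound added 24 h after seeding and left for 48 h. MTT was then added for 4 h at 37 °C, formazan dissolved in DMSO and absorbance read at 490 nm. IC50 calculated from three independent experiments.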"}, "[21]": {"system": "SGC-7901", "assay": "Induction of apoptosis in human SGC-7901 cells assessed as upregulation of Noxa at 20 to 60 nM incubated for 48 hrs by Western blot analysis", "format": "functional, cell-based", "settings": "dose 20-60 nM", "method_in_brief": "as §2"}, "[22]": {"system": "SGC-7901", "assay": "Induction of apoptosis in human SGC-7901 cells assessed as upregulation of FADD at 20 to 60 nM incubated for 48 hrs by Western blot analysis", "format": "functional, cell-based", "settings": "dose 20-60 nM", "method_in_brief": "as §2"}, "[23]": {"system": "SGC-7901", "assay": "Inhibition of tubulin polymerization in human SGC-7901 cells assessed as increase in multiple nucleus formation at 20 to 60 nmol/L by DAPI staining based microscopic analysis", "format": "cell-based", "settings": "dose 20-60 nmol/L", "method_in_brief": "(§4)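 Cells cultured in RPMI-1640 with 10% FBS at 37 °C, 5% CO2, treated 48 h with 20, 40 and 60 nM; stained for β-tubulin (green) and nuclei (blue) and examined by microscopy.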"}, "[24]": {"system": "SGC-7901", "assay": "Inhibition of tubulin polymerization in human SGC-7901 cells assessed as decrease in filamentous structure at 20 to 60 nmol/L by DAPI staining based microscopic analysis", "format": "cell-based", "settings": "dose 20-60 nmol/L", "method_in_brief": "as §4"}, "[25]": {"system": "MGC-803", "assay": "Displacement of EBI from beta-tubulin in human MGC-803 cells assessed as reduction in tubulin adduct formation incubated for 2 hrs followed by EBI addition and measured after 2 hrs by Western blot analysis", "format": "cell-based", "settings": "dose 0.25-2.5 µM, time 4.0 hrs", "method_in_brief": "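EBI competition assay. […] EBI was then added at […] as printed for another 2 h. Harvested cells were immunoblotted with anti-β-tubulin antibody to detect β-tubulin and the alkylated β-tubulin adduct.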"}}, "note": "Activity calls are given as the source filed them. The calls are words filed in the database; no cut-off is given here.", "data": [{"smiles": "COc1ccc(CN(C(=O)CSc2nc3ccccc3s2)c2cc(OC)c(OC)c(OC)c2)cc1O", "values": [{"measurement": "Activity", "setting": "[1]", "value": 19.1, "unit": "%"}, {"measurement": "Activity", "setting": "[2]", "value": 30.4, "unit": "%"}, {"measurement": "Activity", "setting": "[3]", "value": "Active"}, {"measurement": "Activity", "setting": "[4]", "value": "Active"}, {"measurement": "Activity", "setting": "[5]", "value": "Active"}, {"measurement": "Activity", "setting": "[6]", "value": 9.5, "unit": "%"}, {"measurement": "Activity", "setting": "[7]", "value": "Active"}, {"measurement": "Activity", "setting": "[8]", "value": "Active"}, {"measurement": "IC50", "setting": "[9]", "value": 1900, "unit": "nM"}, {"measurement": "Activity", "setting": "[10]", "value": "Active"}, {"measurement": "Activity", "setting": "[11]", "value": 4.2, "unit": "%"}, {"measurement": "Activity", "setting": "[12]", "value": "Active"}, {"measurement": "Activity", "setting": "[13]", "value": "Active"}, {"measurement": "Activity", "setting": "[14]", "value": 10.1, "unit": "%"}, {"measurement": "Activity", "setting": "[15]", "value": "Active"}, {"measurement": "Activity", "setting": "[16]", "value": "Active"}, {"measurement": "Activity", "setting": "[17]", "value": 4.1, "unit": "%"}, {"measurement": "Activity", "setting": "[18]", "value": 10.2, "unit": "%"}, {"measurement": "Activity", "setting": "[19]", "value": 43, "unit": "%"}, {"measurement": "IC50", "setting": "[20]", "value": 49, "unit": "nM"}, {"measurement": "Activity", "setting": "[21]", "value": "Active"}, {"measurement": "Activity", "setting": "[22]", "value": "Active"}, {"measurement": "Activity", "setting": "[23]", "value": "Active"}, {"measurement": "Activity", "setting": "[24]", "value": "Active"}, {"measurement": "inhibition", "setting": "[25]", "value": "Dose-dependent effect"}]}]}
